High-throughput results deposited in PubChem BioAssay by several laboratories.
Rev-erbA mod: modulators of human Rev-erb alpha DNA binding | actives 0.79% (n = 370,000) | AID 1259318 | P20393 | activity, % at 10 µM | Rev-erbα–FITC-DNA binding, fluorescence polarization, 90 min;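 active = activity above about 14%, limit read from the data; passing the limit was not always enough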;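 note: 0% = DMSO wells with 35 nM protein and 100% = DMSO wells with 750 nM protein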
PG9 Ab binder: PG9 antibody binding by small molecule; TR-FRET gp120-PG9 antibody binding; inhibition, % at 6.7 µM; actives 0.43% (n = 360,000); AID 624416; in the data active = inhibition above about 8.5%
MC4R antag cAMP: human MC4R antagonism in cAMP assay; MC4R-expressing cells, MTII-stimulated cAMP, LANCE TR-FRET; actives 0.48% (n = 360,000); inhibition, % at 6.5 µM; P32245;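 active = inhibition above its plate's cutoff, the mean of tested wells on that plate plus 3 SD, cut at about 29% in these data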;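 note: 0% = Melanotan II alone and 100% = Melanotan II plus saturating MCL0020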
Target sequence (P32245 whole entry, looked up): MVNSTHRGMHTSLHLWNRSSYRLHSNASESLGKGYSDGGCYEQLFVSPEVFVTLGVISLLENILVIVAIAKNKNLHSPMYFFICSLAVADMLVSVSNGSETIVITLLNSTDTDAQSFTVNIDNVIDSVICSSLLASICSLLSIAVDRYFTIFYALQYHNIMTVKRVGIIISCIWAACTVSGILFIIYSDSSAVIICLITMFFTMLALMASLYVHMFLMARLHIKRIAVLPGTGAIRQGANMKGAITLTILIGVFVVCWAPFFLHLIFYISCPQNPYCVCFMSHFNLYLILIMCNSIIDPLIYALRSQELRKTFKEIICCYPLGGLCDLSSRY
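material = U2OS cells stably expressing human melanocortin 4 receptor (MC4R) | also added = Melanotan II challenge | dosing = single nominal compound dose of 6.5 µM | detection = TR-FRET with Eu-cAMP and labeled anti-cAMP, 671 nm | replication = singlicate | timing = compound 30 min, challenge 1 h, detection 1 h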
NR2E3 ag-1: activates human photoreceptor nuclear receptor NR2E3. actives 0.12% (n = 320,000). Q9Y5X4. inhibition of corepressor binding, % at 4.78 µM. GST-NR2E3/biotin-RetCOR TR-FRET, 1536-well;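 active = percent inhibition above the cutoff of mean plus 3 SD of all tested compounds, set per screening campaign, cut at about 20% in these data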;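 note: 0% = DMSO wells and 100% = biotin wells as full block of FRET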
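Material: NR2E3–RetCOR corepressor complex / Incubation: Compound–protein incubation for 5 h at 4 °C / Dosing: compound at 4.8 µM, single dose / Detection: time-resolved FRET / Benchmarks: high control biotin, low control 0.6% DMSO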
NR2E3 ag-2: activates human NR2E3 receptor; inhibition of corepressor binding, % at 3.98 µM; AID 602229; Q9Y5X4; CHO-S Gal4-NCOR/VP16-NR2E3 two-hybrid, luciferase; actives 0.35% (n = 360,000);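 active = inhibition above the mean of all tested compounds plus 3 SD, cut at about 70% in these data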;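 note: 0% = DMSO with NR2E3 transfected cells and 100% = cells lacking NR2E3 construct; higher means lower luciferase signal from less NR2E3 corepressor binding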
MC4R ag barr: agonists of human melanocortin 4 receptor (MC4R) beta-arrestin; P32245; U2OS MC4R beta-arrestin complementation, luminescence; percent of melanotan II response, DMSO zero; activation, % at 8.9 µM; actives 0.98% (n = 360,000);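 active = activation above a per-plate cutoff, the mean activation of sample wells on that plate plus 3 SD, cut at about 8% in these data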
* marks the source's active call; other numbers are inactive results. A selection: hits, their analogues and other compounds. The true share with any hit is near 2.7%.

How did Cc1ccc(CN2CCN(CCCn3cnc4c(OCc5ccccc5)ncnc43)CC2)cc1 do in these assays?
Rev-erbA mod: -8; PG9 Ab binder: 0; MC4R antag cAMP: 1; NR2E3 ag-2: 3; MC4R ag barr: 3

How did O=C(CCl)N=c1sccn1Cc1ccccc1Cl do in these assays?
Rev-erbA mod: -5; PG9 Ab binder: -2; MC4R antag cAMP: 8; NR2E3 ag-1: 0; NR2E3 ag-2: 6; MC4R ag barr: 24*

How did Cc1cc(C)c(N(C(=O)c2csnn2)C(C(=O)NC(C)(C)C)c2ccncc2)c(C)c1 (centres undefined) do in these assays?
Rev-erbA mod: -5; PG9 Ab binder: 1; MC4R antag cAMP: 3; NR2E3 ag-1: -2; NR2E3 ag-2: -14; MC4R ag barr: -1

What do the screens show for `Cc1ccc(S(=O)(=O)CCC(=O)c2cccc([N+](=O)[O-])c2)cc1`?
Rev-erbA mod: 1; PG9 Ab binder: -1; MC4R antag cAMP: 31*; NR2E3 ag-1: 2; NR2E3 ag-2: 11; MC4R ag barr: -3

How did COC(=O)CCC(C)C1CCC2C3CCC4CC(O)CCC4(C)C3CC(O)C12C (centres undefined) do in these assays?
Rev-erbA mod: 3; PG9 Ab binder: -2; MC4R antag cAMP: 23; NR2E3 ag-2: -29; MC4R ag barr: 9.6*

Results for CN(C)S(=O)(=O)c1ccc(NC(=O)C2CC(=O)N(Cc3ccccc3)C2)cc1 (centres undefined) ?
Rev-erbA mod: 3; PG9 Ab binder: 2; MC4R antag cAMP: 7; NR2E3 ag-1: -1; NR2E3 ag-2: 3; MC4R ag barr: -5

What do the screens show for `Cc1nn(C(=O)CNS(=O)(=O)c2ccccc2)c(C)c1Sc1ccc(Cl)cc1`?
Rev-erbA mod: 6; PG9 Ab binder: -2; MC4R antag cAMP: 9; NR2E3 ag-1: 1; NR2E3 ag-2: 4; MC4R ag barr: 8.9*

How did CCCOc1ccc(/C=C/C(=O)Nc2ccc([N+](=O)[O-])cc2C)cc1OC do in these assays?
Rev-erbA mod: -1; PG9 Ab binder: -1; MC4R antag cAMP: 7; NR2E3 ag-1: -2; NR2E3 ag-2: -15; MC4R ag barr: 12*

Results for CCCNC(=O)Cn1c(-c2ccc(F)cc2)cc(C(=O)OCC)c1C ?
Rev-erbA mod: 3; PG9 Ab binder: -1; MC4R antag cAMP: 0; NR2E3 ag-1: 4; NR2E3 ag-2: 22; MC4R ag barr: 8.3*

How did CCOc1ccc(/C=C/C(=O)Nc2ccc(N3CCOCC3)cc2)cc1 do in these assays?
Rev-erbA mod: -1; PG9 Ab binder: -1; MC4R antag cAMP: 8; NR2E3 ag-1: 0; NR2E3 ag-2: -15; MC4R ag barr: 8.9*

What do the screens show for `O=C(CCl)N=c1sccn1Cc1ccc(Cl)cc1Cl`?
Rev-erbA mod: 4; PG9 Ab binder: -2; MC4R antag cAMP: 21; NR2E3 ag-1: -1; NR2E3 ag-2: -12; MC4R ag barr: 12*

Results for CC(=O)Nc1ccc(NC(=O)c2ccc(CN3CCc4ccccc4C3)cc2)cc1 ?
Rev-erbA mod: 5; PG9 Ab binder: -1; MC4R antag cAMP: 1; NR2E3 ag-1: 6; NR2E3 ag-2: -15; MC4R ag barr: 0

Results for O=C(N/N=C/c1ccc(OC(=O)c2ccccc2Br)cc1)c1ccccn1 ?
Rev-erbA mod: 2; PG9 Ab binder: -1; MC4R antag cAMP: -4; NR2E3 ag-1: -3; NR2E3 ag-2: -107; MC4R ag barr: 8.9*

Results for Cc1ccc(/C=C2\SC(=S)N(CCC(=O)NNC(=O)c3ccccc3O)C2=O)cc1 ?
Rev-erbA mod: -2; PG9 Ab binder: -2; MC4R antag cAMP: 0; NR2E3 ag-1: 3; NR2E3 ag-2: -16; MC4R ag barr: 0

Results for CC(C)(C)c1ccc(C(=O)Nc2nnc(Cc3c[nH]c4ccccc34)s2)cc1 ?
Rev-erbA mod: 5; PG9 Ab binder: -4; MC4R antag cAMP: 9; NR2E3 ag-1: -2; NR2E3 ag-2: -40; MC4R ag barr: 8.3*

Results for CC(C)(C)NS(=O)(=O)c1ccc(CCC(=O)NCc2ccc3c(c2)OCO3)cc1 ?
Rev-erbA mod: 4; PG9 Ab binder: -1; MC4R antag cAMP: 3; NR2E3 ag-1: 2; NR2E3 ag-2: -17; MC4R ag barr: -1
